Data from ChEMBL document CHEMBL5252608, “Eremoxylarins D-J, Antibacterial Eremophilane Sesquiterpenes Discovered from an Endolichenic Strain of Xylaria hypoxylon” (J Nat Prod, 2023).
Converted amounts (≈) assume the structure as drawn.

Columns and labels:
Assay type in all cases: functional
Staphylococcus aureus [1] = assay: Antibacterial activity against methicillin resistant Staphylococcus aureus DSM 13661 assessed as bacterial growth inhibition incubated for 24 hrs by optical density based microplate reader analysis
How it was run: (§1)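 Broth microdilution per CLSI, in triplicate: compounds as 5 mg/mL DMSO stocks (gentamicin 10 mg/mL stock as positive control), serially diluted 1:2 in LB. Wells inoculated with 10⁶ CFU/mL, 24 h at 37 °C, solvent-only negative control. OD630 read before and after incubation. MIC taken as the lowest-concentration clear well, i.e. no visible growth.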

Escherichia coli = assay: Antibacterial activity against […] Escherichia coli CIP 54.8 assessed as bacterial growth inhibition incubated for 24 hrs by optical density based microplate reader analysis; how it was run: as §1
Staphylococcus aureus [2] = assay: Antibacterial activity against Staphylococcus aureus CIP 53.156 assessed as bacterial growth inhibition incubated for 24 hrs by optical density based microplate reader analysis
How it was run: (§2)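 Broth microdilution in LB per CLSI, in triplicate; compounds dissolved in DMSO (stock 5 mg/mL; gentamicin stock 10 mg/mL as positive control), serially diluted 1:2. Wells inoculated with 10⁶ CFU/mL, incubated 24 h at 37 °C, with solvent as negative control. OD 630 nm read before and after incubation; MIC taken as the lowest-concentration clear well. Wells also plated on LB agar for 24 h at 37 °C.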

Pseudomonas aeruginosa = assay: Antibacterial activity against Pseudomonas aeruginosa CIP A22 assessed as bacterial growth inhibition incubated for 24 hrs by optical density based microplate reader analysis; how it was run: as §2
[3] = test system: Staphylococcus epidermidis; assay: Antibacterial activity against Staphylococcus epidermidis CIP 53.124 assessed as bacterial growth inhibition incubated for 24 hrs by optical density based microplate reader analysis; how it was run: as §2
Huh-7 = assay: Cytotoxicity against human Huh-7 cells assessed as cell growth inhibition measured after 24 hrs by MTS assay
How it was run: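 Huh-7 cells (DMEM with glutaMAX-I, 10% FBS, 37 °C, 5% CO₂), 6×10^4 per well, allowed 16 h before 24 h exposure to increasing compound concentrations (DMSO stocks 100 mM). Viability by MTS, formazan absorbance at 490 nm; CC50 derived. Mean ± SEM of 3 experiments.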

GENTAMICIN
MIC (Staphylococcus aureus [1]): 250 µg/mL
MIC (Escherichia coli): 3.91 µg/mL
MIC (Staphylococcus aureus [2]): 3.91 µg/mL
MIC (Pseudomonas aeruginosa): 1.95 µg/mL
MIC [3]: > 250 µg/mL

C=C(C=O)[C@H]1CC=C2[C@H](OC(=O)/C(C)=C/C=C/CCCCC)CC[C@H](C(=O)O)[C@@]2(C)C1
MIC (Staphylococcus aureus [1]): 3.1 µg/mL (≈ 7.23 µM)
CC50 (Huh-7): 184 µM
MIC (Escherichia coli): > 50 µg/mL
MIC (Staphylococcus aureus [2]): 1.56 µg/mL (≈ 3.64 µM)
MIC (Pseudomonas aeruginosa): > 50 µg/mL
MIC [3]: 3.1 µg/mL (≈ 7.23 µM)

C=C(C=O)[C@H]1CC=C2[C@H](OC(=O)/C(C)=C/CCCCCCC)CC[C@H](C(=O)O)[C@@]2(C)C1
MIC (Staphylococcus aureus [1]): 1.56 µg/mL (≈ 3.62 µM)
CC50 (Huh-7): 48.1 µM
MIC (Escherichia coli): > 50 µg/mL
MIC (Staphylococcus aureus [2]): 0.39 µg/mL (≈ 0.906 µM)
MIC (Pseudomonas aeruginosa): > 50 µg/mL
MIC [3]: 1.56 µg/mL (≈ 3.62 µM)
